The text below walks through data of ChEMBL document CHEMBL1129968, “Synthesis, dopamine transporter affinity, dopamine uptake inhibition, and locomotor stimulant activity of 2-substituted 3 beta-phenyltropane derivatives” (J Med Chem, 1997).

pIC50, pKi: −log10 of the molar value. Where “and” joins values, the source holds several entries; their conditions need not be identical. Equal entries are not always repeated.

The species entered for assay [1] is Rattus norvegicus. Kind of assay: Compound was evaluated for inhibition of [3H]- dopamine uptake in rat caudate - putamen tissue. It is filed as functional. The method in brief: (§1)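 [3H]dopamine uptake into rat caudate-putamen tissue. IC50 values are the mean ± SEM of three experiments, each run in triplicate. Compounds were tested as HCl salts unless noted, some as fumarate salts.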

The species named for assay [2] is Mus musculus. Kind of assay: Stimulation of locomotor activity of Mice. The class given is functional. The method in brief: (§2)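 Mice given drug or saline vehicle, with horizontal activity counts recorded in 10 min periods over a 60 min session. Eight mice per dose, doses in µmol/kg. The dose-response used the first 30 min after injection. ED50 is from the dose-response, and the maximal stimulant effect and time course were also assessed.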

The target in assay [3] is T1, Sodium-dependent dopamine transporter (Rattus norvegicus, UniProt P23977). Kind of assay: Displacement of [3H]WIN-35428 from dopamine transporter (DAT) in Rat Caudate Putamen. The class given is tissue-based. The method in brief: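 Ki is the inhibition constant derived for the unlabeled ligand. Values are the mean ± SEM of three experiments run in triplicate. Compounds were tested as HCl salts unless noted, some as fumarate salts. Data were fitted to single-site versus two-site binding models.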
T1 sequence (P23977 whole entry): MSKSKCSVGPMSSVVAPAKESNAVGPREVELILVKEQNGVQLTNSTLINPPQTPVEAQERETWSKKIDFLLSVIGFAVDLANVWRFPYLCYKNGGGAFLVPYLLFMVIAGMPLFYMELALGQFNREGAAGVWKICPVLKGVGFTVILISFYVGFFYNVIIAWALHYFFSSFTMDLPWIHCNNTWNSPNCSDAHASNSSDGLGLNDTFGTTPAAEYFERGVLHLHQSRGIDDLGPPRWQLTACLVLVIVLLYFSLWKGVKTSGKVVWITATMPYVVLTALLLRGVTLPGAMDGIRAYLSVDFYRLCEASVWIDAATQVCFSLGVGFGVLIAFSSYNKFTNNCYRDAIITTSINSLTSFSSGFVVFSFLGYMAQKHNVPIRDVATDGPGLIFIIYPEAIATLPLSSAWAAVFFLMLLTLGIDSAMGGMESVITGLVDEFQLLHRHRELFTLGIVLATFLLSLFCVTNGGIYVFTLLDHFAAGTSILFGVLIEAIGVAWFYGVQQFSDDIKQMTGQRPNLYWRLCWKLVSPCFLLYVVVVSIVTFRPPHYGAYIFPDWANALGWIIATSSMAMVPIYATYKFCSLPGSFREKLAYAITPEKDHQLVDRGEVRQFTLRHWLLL

Assay [4] is filed under the species Mus musculus. The experiment in a line: Stimulation of locomotor activity of mice. It is filed as functional. The method in brief: as §2
The species entered for assay [5] is Rattus norvegicus. Kind of assay: Values for substitution for Cocaine in rats Trained to discriminate Cocaine from saline. The class given is functional. The method in brief:
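Read-out is the percentage of responses on the cocaine-appropriate lever, with doses in µmol/kg. Lever selection was counted unreliable below 0.02 responses/s, and a point was dropped if fewer than half of subjects met this rate. Four to six rats per point. ED50 given with 95% confidence limits.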

The species named for assay [6] is Rattus norvegicus. The experiment in a line: Compound was evaluated for inhibition of [3H]- dopamine Uptake in rat caudate - putamen tissue. The class given is functional. The method in brief: as §1
Assay [7] deals with T1, Sodium-dependent dopamine transporter. Kind of assay: Compound was evaluated for its ability to displace [3H]WIN-35428 from dopamine transporter in rat caudate putamen tissue. The class given is tissue-based. The method in brief: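 Rat caudate-putamen tissue, displacing bound [3H]WIN 35,428. Ki is the inhibition constant derived for the unlabeled ligand. Values are the mean ± SEM of three experiments run in triplicate. Compounds were tested as HCl salts unless noted, some as fumarate salts. Data were fitted to single-site versus two-site binding models.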

Compound `COC(=O)/C=C/C1C(c2ccccc2)CC2CCC1N2C` (stereo not given) gave a negative-log IC50 (pIC50) in assay [1] of 6.91. Besides, the 50% effective dose (ED50) is 4.74 µmol/kg in assay [2] and 12.8 µmol/kg in assay [5]. In assay [3], this compound had a negative logarithm of the Ki (pKi) of 7.66. In assay [4], this compound registered a Max effect of 14996 Counts 10min-1.
Compound `COC(=O)CCCCC1C(c2ccccc2)CC2CCC1N2C` (stereo not given) showed a pIC50 in assay [6] of 6.89. In assay [3], the pKi was 7.52.
For `CN1C2CCC1C(CCC(=O)c1ccccc1)C(c1ccccc1)C2` (stereo not given) the same measures were 7.33 and 7.55.
For `CN1C2CCC1C(CCCc1ccccc1)C(c1ccccc1)C2` (stereo not given) the same measures were 7.37 and 7.80.
`COC(=O)/C=C/CCC1C(c2ccccc2)CC2CCC1N2C` (stereo not given) gave a negative logarithm of the IC50 (pIC50) in assay [6] of 6.69. Further, in assay [3], the pKi is 7.70. In assay [4], this compound registered a 50% effective dose (ED50) of 9.21 µmol/kg and a Max effect of 17327 Counts 10min-1. The ED50 in assay [5] is 15 µmol/kg.
Turning to `COC(=O)CCC1C(c2ccccc2)CC2CCC1N2C` (stereo not given), the negative logarithm of the IC50 (pIC50) in assay [1] is 6.78. Besides, in assay [3], the pKi is 7.64.
For the compound `CN1C2CCC1C(CCCO)C(c1ccccc1)C2` (stereo not given), the negative-log IC50 (pIC50) in assay [6] was 7.19. Moreover, the negative-log Ki (pKi) in assay [3] was 7.96. In addition, in assay [4], the ED50 was found to be 12 µmol/kg and the Max effect amounted to 20820 Counts 10min-1. In assay [5], the ED50 was 12.9 µmol/kg.
For `CN1C2CCC1C(/C=C/CO)C(c1ccccc1)C2` (stereo not given), the pIC50 in assay [1] was 6.80. In assay [7], this compound had a pKi of 7.59.
Take `COC(=O)[C@@H]1C2CC[C@H](C[C@@H]1c1ccccc1)N2C` (single isomer, unassigned): the negative-log IC50 (pIC50) in assay [6] was 6.43. Moreover, the pKi in assay [3] was 7.48 and 6.50.
As to `COC(=O)[C@H]1[C@@H](OC(=O)c2ccccc2)C[C@@H]2CC[C@H]1N2C` [COCAINE], in assay [4], the ED50 came out at 20.8 µmol/kg and the Max effect was found to be 12518 Counts 10min-1. In assay [5], this compound came in with an ED50 of 8.74 µmol/kg.

As usually defined, the pIC50 is the negative decadic logarithm of the IC50, by convention in mol/L. A lower pIC50 goes with a high IC50. The ED50 is the midpoint of the dose-response relation. A word on the pKi: it is −log10 of the Ki, conventionally taken in molar units. The low end stands for a high Ki, the high end for a low Ki.
